Measurements as given in ChEMBL document CHEMBL4229392, “An Efficient Buchwald-Hartwig/Reductive Cyclization for the Scaffold Diversification of Halogenated Phenazines: Potent Antibacterial Targeting, Biofilm Eradication, and Prodrug Exploration” (J Med Chem, 2018).
In brackets after ≈: the same amount, converted by molar mass.

How the values were obtained:
Staphylococcus aureus [1] = assay: Induction of biofilm eradication of methicillin-resistant Staphylococcus aureus BAA-1707 after 24 hrs by calgary biofilm device method; format: functional
Outline: (§1)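 Calgary device: biofilms established 24 h at 37 °C from mid-log culture diluted 1,000-fold in TSBG (0.5% glucose), washed, exposed 24 h to 2-fold serial dilutions, then peg lid moved to fresh TSBG for 24 h recovery. MBEC = lowest concentration giving no turbidity; at least three independent experiments.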

Enterococcus faecium [2] = assay: Induction of biofilm eradication of vancomycin-resistant Enterococcus faecium ATCC 700221 after 24 hrs by calgary biofilm device method; format: functional; outline: as §1
[3] = Hemolytic activity in human RBC at 200 uM after 1 hr relative to control; format: ADME, cell-based, Erythrocyte; conditions: red blood cells (erythrocytes), read-out: Activity
Outline: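 Human RBCs drawn fresh into EDTA were washed three times in Tris-buffered saline (0.01 M Tris, 0.155 M NaCl, pH 7.2). 2% hRBC suspension was added to compound from DMSO stock, final 200 µM, for 1 h at 37 °C, then centrifuged and supernatant OD405 read. Scaled between DMSO (0%) and Triton X (100%). Three independent experiments.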

Enterococcus faecium [4] = assay: Bactericidal activity against vancomycin-resistant Enterococcus faecium ATCC 700221 planktonic cells after 24 hrs by calgary biofilm device method; format: organism-based
Outline: (§2)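 Biofilms grown 24 h at 37 °C on Calgary device pegs from mid-log culture diluted 1,000-fold in TSB + 0.5% glucose; washed pegs challenged 24 h at 37 °C with 2-fold serial dilutions. Challenge medium subcultured into fresh TSBG overnight; MBC = concentration without visible turbidity; at least three independent experiments.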

Staphylococcus aureus [5] = assay: Bactericidal activity against methicillin-resistant Staphylococcus aureus BAA-1707 planktonic cells after 24 hrs by calgary biofilm device method; format: organism-based; outline: as §2
Staphylococcus aureus [6] = assay: Antibacterial activity against methicillin-resistant Staphylococcus aureus BAA-1707 after 16 to 18 hrs by broth microdilution method; format: functional
Outline: (§3)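 CLSI broth microdilution in Lysogeny Broth, eleven two-fold dilutions spanning 0.10–100 µM; ~10^5 cells per well from log-phase culture; DMSO vehicle (top 1% v/v). MIC = lowest concentration preventing growth after 16–18 h at 37 °C, supported by OD600; three independent experiments.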

[7] = system: Staphylococcus epidermidis; assay: Bactericidal activity against methicillin-resistant Staphylococcus epidermidis ATCC 35984 planktonic cells after 24 hrs by calgary biofilm device method; format: organism-based; outline: as §2
HeLa = assay: Cytotoxicity against human HeLa cells after 24 hrs by LDH release assy; format: cell-based
Outline: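 HeLa cells in DMEM with 10% FBS at 37 °C, 5% CO2, dosed at 70-80% confluence with compound diluted in medium at 25, 50 and 100 µM for 24 h. Supernatant mixed with LDH reaction mixture, 30 min at room temperature, stopped, A490 read. Triton X-100 (2% v/v) as maximal-release control, medium only as no-death control, DMSO as vehicle. Three independent experiments.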

[8] = system: Staphylococcus epidermidis; assay: Induction of biofilm eradication of methicillin-resistant Staphylococcus epidermidis ATCC 35984 after 24 hrs by calgary biofilm device method; format: functional; outline: as §1
[9] = system: Staphylococcus epidermidis; assay: Antibacterial activity against methicillin-resistant Staphylococcus epidermidis ATCC 35984 after 16 to 18 hrs by broth microdilution method; format: functional
Staphylococcus aureus [10] = assay: Bactericidal activity against methicillin-resistant Staphylococcus aureus 2 planktonic cells after 24 hrs by calgary biofilm device method; format: organism-based; outline: as §2
Staphylococcus aureus [11] = assay: Antibacterial activity against methicillin-resistant Staphylococcus aureus 2 after 16 to 18 hrs by broth microdilution method; format: functional; outline: as §3
Staphylococcus aureus [12] = assay: Induction of biofilm eradication of methicillin-resistant Staphylococcus aureus 2 after 24 hrs by calgary biofilm device method; format: functional; outline: as §1
Enterococcus faecium [13] = assay: Antibacterial activity against vancomycin-resistant Enterococcus faecium ATCC 700221 after 16 to 18 hrs by broth microdilution method; format: functional; outline: as §3
[14] = Half life in human serum by LC-MS analysis; format: ADME, cell-free
Outline: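 Human serum pre-warmed to 37 °C, spiked with prodrug from 10 mM DMSO stock plus internal standard, vortexed, then held 1 to 60 min. At each time point, acetonitrile with 0.5% formic acid was added to precipitate proteins. Released active HP was quantified as its ratio to internal standard against standard curves.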

[15] = system: Mycobacterium tuberculosis; assay: Antibacterial activity against Mycobacterium tuberculosis H37Ra ATCC 25177 after 7 days; format: functional; conditions: H37Ra ATCC 25177, 168 h
Outline: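 M. tuberculosis H37Ra grown two weeks in Middlebrook 7H9, diluted to OD600 0.01; two-fold serial dilutions 0.024–50 µM (streptomycin positive control, 0.16–340 µM); final DMSO 0.5%. Incubated 7 days at 37 °C; MIC = lowest concentration with no growth, OD600 recorded; three independent experiments.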

| SMILES | MBEC (Staphylococcus aureus [1]) [µM] | MBEC (Enterococcus faecium [2]) [µM] | hemolysis at 1 h, 200 µM [3] [%] | MBC (Enterococcus faecium [4]) [µM] | MBC (Staphylococcus aureus [5]) [µM] | MIC (Staphylococcus aureus [6]) [µM] | MBC [7] [µM] | IC50 (HeLa) [µM] | MBEC [8] [µM] | MIC [9] [µM] | MBC (Staphylococcus aureus [10]) [µM] | MIC (Staphylococcus aureus [11]) [µM] | MBEC (Staphylococcus aureus [12]) [µM] | MIC (Enterococcus faecium [13]) [µM] | half-life [14] [min] | MIC [15] [µM] |
| --- | --- | --- | --- | --- | --- | --- | --- | --- | --- | --- | --- | --- | --- | --- | --- | --- |
| c1ccc(CN(CCN(Cc2ccccn2)Cc2ccccn2)Cc2ccccn2)nc1 | >2000 | >2000 | ≤ 1 | 188 (≈ 79.8 µg/mL) | 250 (≈ 106 µg/mL) | 50 (≈ 21.2 µg/mL) |  |  |  |  |  |  |  |  |  |  |
| Cc1cc2nc3c(O)c(Br)cc(Br)c3nc2c(C)c1C | 75 |  | 1.3 |  | 150 (≈ 59.4 µg/mL) | 0.59 (≈ 0.234 µg/mL) | 25 (≈ 9.9 µg/mL) | > 100 | 25 | 0.1 (≈ 0.0396 µg/mL) |  |  |  |  |  |  |
| CO[C@H]1/C=C/O[C@@]2(C)Oc3c(C)c(O)c4c(O)c(c(/C=N/N5CCN(C)CC5)c(O)c4c3C2=O)NC(=O)/C(C)=C\C=C\[C@H](C)[C@H](O)[C@@H](C)[C@@H](O)[C@@H](C)[C@H](OC(C)=O)[C@@H]1C [RIFAMPIN] |  |  |  |  |  |  | 3 (≈ 2.47 µg/mL) |  | 15.6 | 0.1 (≈ 0.0823 µg/mL) | 2 (≈ 1.65 µg/mL) | 0.1 (≈ 0.0823 µg/mL) | 46.9 |  |  |  |
| CS(=O)(=O)N1CCN(C(=O)Oc2c(Br)cc(Br)c3nc4ccccc4nc23)C1=O | 75 | 9.38 | ≤ 1 | 9.38 (≈ 5.1 µg/mL) | 37.5 (≈ 20.4 µg/mL) |  | 18.8 (≈ 10.2 µg/mL) | > 100 | 37.5 | 1.56 (≈ 0.849 µg/mL) |  |  |  | 3.13 (≈ 1.7 µg/mL) | < 1 |  |
| CCc1ccc2nc3c(O)ccc(Br)c3nc2c1 |  |  |  |  |  |  |  | > 100 |  | 9.38 (≈ 2.84 µg/mL) |  |  |  | 12.5 (≈ 3.79 µg/mL) |  | 25 (≈ 7.58 µg/mL) |
| CCCCCCCCCC(=O)N[C@@H](Cc1c[nH]c2ccccc12)C(=O)N[C@@H](CC(N)=O)C(=O)N[C@@H](CC(=O)O)C(=O)N[C@@H]1C(=O)NCC(=O)N[C@@H](CCCN)C(=O)N[C@@H](CC(=O)O)C(=O)N[C@H](C)C(=O)N[C@@H](CC(=O)O)C(=O)NCC(=O)N[C@H](CO)C(=O)N[C@@H]([C@H](C)CC(=O)O)C(=O)N[C@@H](CC(=O)c2ccccc2N)C(=O)O[C@@H]1C [DAPTOMYCIN] | >2000 |  |  |  |  | 3.13 (≈ 5.07 µg/mL) |  |  |  |  |  |  | >2000 |  |  |  |
| CCCc1cn(Cc2ccc3nc4c(OC(C)=O)c(Br)cc(Br)c4nc3c2)nn1 |  |  |  |  |  | 100 (≈ 51.9 µg/mL) |  |  |  |  |  |  |  | > 100 |  |  |
| COCCOCCOCCOCCOC(=O)Oc1c(Br)cc(Br)c2nc3cc(Cl)ccc3nc12 |  |  | 1.1 |  | 6.25 (≈ 3.89 µg/mL) |  | 9.38 (≈ 5.84 µg/mL) | > 100 | 18.8 | 0.038 (≈ 0.0237 µg/mL) |  |  |  | 0.1 (≈ 0.0623 µg/mL) | < 1 |  |
| Cc1cc(C)c2nc3c(Br)ccc(O)c3nc2c1 |  |  |  |  |  | 4.69 (≈ 1.42 µg/mL) |  | > 100 |  |  |  |  |  | 9.38 (≈ 2.84 µg/mL) |  | 50 (≈ 15.2 µg/mL) |
| OC[C@H]1O[C@@H](Oc2c(Br)cc(Br)c3nc4ccccc4nc23)[C@H](O)[C@@H](O)[C@@H]1O |  |  | ≤ 1 |  |  | > 100 |  |  |  | > 100 |  |  |  | > 100 | > 260 |  |
| CC(=O)NC[C@H]1CN(c2ccc(N3CCOCC3)c(F)c2)C(=O)O1 [LINEZOLID] | >2000 |  | ≤ 1 |  | 31.3 (≈ 10.6 µg/mL) | 12.5 (≈ 4.22 µg/mL) |  |  |  |  |  | 3.13 (≈ 1.06 µg/mL) | >2000 |  |  |  |
| COCCOCCOCC(=O)Oc1c(Br)cc(Br)c2nc3ccccc3nc12 | 75 |  | 1.2 | 6.25 (≈ 3.21 µg/mL) | 18.8 (≈ 9.67 µg/mL) |  | 9.38 (≈ 4.82 µg/mL) | > 100 | 37.5 |  |  |  |  | 3.13 (≈ 1.61 µg/mL) | < 1 |  |
| Cc1ccc2nc3c(O)c(Br)cc(Br)c3nc2c1 |  | 3.13 | ≤ 1 | 12.5 (≈ 4.6 µg/mL) |  |  |  | > 100 |  | 0.3 (≈ 0.11 µg/mL) |  |  |  | 2.35 (≈ 0.865 µg/mL) |  | 6.25 (≈ 2.3 µg/mL) |
| COCCOCCOCCOCCOC(=O)Oc1c(Br)cc(Br)c2nc3cc(Oc4ccccc4)ccc3nc12 | 4.69 | 1.17 | ≤ 1 |  | 18.8 (≈ 12.8 µg/mL) | 0.1 (≈ 0.068 µg/mL) | 9.38 (≈ 6.38 µg/mL) |  |  | 0.075 (≈ 0.051 µg/mL) |  |  |  | 0.3 (≈ 0.204 µg/mL) | < 1 |  |
| O=C(OCCSSCCOC(=O)c1ccccc1)OCOc1c(Br)cc(Br)c2nc3ccccc3nc12 |  |  | 1.3 |  |  | > 100 |  | > 100 |  | > 100 |  |  |  | > 100 |  |  |
